# Compound activity: PubChem BioAssay, several laboratories
# m5-HT2A agonist = mouse Htr2a agonists via beta-arrestin recruitment, primary screen, cell-based, luminescence | 5-hydroxytryptamine receptor 2A (Mus musculus), P35363 | CHO-K1 mHTR2A beta-arrestin complementation; percent of 30 µM serotonin response | activation, % at 7.6 µM | 360,000 compounds, 0.66% hits | AID 624169, 2012;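 active means activation above a run cutoff, the mean activation of all tested compounds plus 3 SD, cut at about 14% in these data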;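 further: 0% = plate median of compound wells and 100% = 30 µM serotonin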
# CCR6 antag = CCR6 receptor antagonists, primary screen, cell-based, CHO-K1, luminescence, beta-arrestin, uHTS; 340,000 compounds, 0.49% hits; C-C chemokine receptor type 6 (Homo sapiens), P51684; CHO-K1 CCR6 PathHunter beta-arrestin, CCL20-stimulated; inhibition, % at 20 µM;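 active means compounds whose inhibition of the agonist-driven luminescence signal at 20 µM reaches about 50%, limit read from the data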;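 further: cells stimulated with CCL20 at 14 nM final; plate controls were DMSO with CCL20 for no effect and DMSO without agonist for full effect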
# CXCR6 block = CXCR6 receptor inhibitors, primary screen, cell-based, beta-arrestin, luminescence, CHO-K1 PathHunter, 1536-well; C-X-C chemokine receptor type 6 (Homo sapiens), O00574; inhibition, % at 20 µM; 360,000 compounds, 0.36% hits; AID 602244, 2012; in the data active means inhibition above about 34%, passing the limit was not always enough;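 further: antagonist mode with CXCL16 agonist at 10 nM final; 0% = 10 nM CXCL16 with DMSO and 100% = unstimulated wells without agonist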
# APJ antag = antagonists of human apelin receptor APJ, primary screen, CHO-K1 cells, beta-arrestin complementation, luminescence; P35414; inhibition, % at 20 µM; 330,000 compounds, 0.32% hits; AID 2521, 2010;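 active means inhibition above about 40% at 20 µM, limit read from the data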;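 further: cells challenged with 10 nM apelin-13 agonist together with compound; plate controls were apelin-13 plus DMSO wells for no effect and DMSO wells lacking apelin-13 for full effect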
# Target sequence (P35414 whole entry, looked up): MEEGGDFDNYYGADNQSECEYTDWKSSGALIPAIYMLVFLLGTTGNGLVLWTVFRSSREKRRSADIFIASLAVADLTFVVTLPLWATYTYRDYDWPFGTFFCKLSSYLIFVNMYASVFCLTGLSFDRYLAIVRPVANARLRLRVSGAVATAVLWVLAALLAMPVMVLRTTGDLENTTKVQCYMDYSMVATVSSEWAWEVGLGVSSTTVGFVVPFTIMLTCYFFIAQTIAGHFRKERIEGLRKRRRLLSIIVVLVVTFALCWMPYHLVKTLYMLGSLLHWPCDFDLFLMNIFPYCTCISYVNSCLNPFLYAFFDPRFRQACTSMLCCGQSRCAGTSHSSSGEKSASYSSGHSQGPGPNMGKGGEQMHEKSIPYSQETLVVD
# NTR1 agonist = agonists of human NTR1, primary screen, imaging, U2OS cells, beta-arrestin-GFP, high content; NTR1-U2OS beta-arrestin-GFP spot imaging, agonist mode; 330,000 compounds, 0.17% hits; Neurotensin receptor type 1 (Homo sapiens), P30989; activation, % at 20 µM;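 active means activation at or above 40% of the spot to cytoplasm intensity ratio, with at least 20 cells analyzed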;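 further: 0% = DMSO without peptide and 100% = 100 nM NTR1 peptide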
# APJ agonist = agonists of human apelin receptor APJ, primary screen, CHO-K1 cells, PathHunter beta-arrestin, luminescence | 330,000 compounds, 0.11% hits | P35414 | activation, % at 20 µM | 0% DMSO wells, 100% apelin | AID 2520, 2010;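 active means activation more than six SD over the plate average, tested at 20 µM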;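 further: 0% = DMSO alone and 100% = apelin-13 at 10 nM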
#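 Assay system: CHO-K1 cells stably expressing ProLink-tagged human APJ and arrestin–beta-gal acceptor. Compound dosing: 20 µM single point, 1% DMSO. Times: 16-18 h seeding, 90 min dark compound exposure, 60 min detection. Detection: beta-gal luminescence. Evaluation: APJ–arrestin association signal. Controls: negative DMSO alone, positive Apelin-13 at 10 nM.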
# MOR ag counter = OPRM1 agonists via beta-arrestin recruitment, confirmation, counter-screen for mouse HTR2A agonist project, cell-based, luminescence, single concentration. U2OS OPRM1 beta-arrestin PathHunter; DMSO 0%, DAMGO 9.3 µM 100%. 2,300 compounds, 5.3% hits. AID 624380, 2012. activation, % at 9.3 µM. shares compounds with m5-HT2A agonist;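 active means mean activation above the mean of DMSO-only wells plus 3 SD, cut at about 0.5% in these data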
# m5-HT2A ag conf = mouse HTR2A agonists, beta-arrestin recruitment, confirmation, cell-based, luminescence, CHO-K1 PathHunter, triplicate; shares compounds with m5-HT2A agonist; DMSO 0%, 30 µM serotonin 100%; activation, % at 7.6 µM; 2,300 compounds, 19% hits; AID 624381, 2012;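 active means mean activation across triplicates above the hit threshold derived in the original primary screen, cut at about 15% in these data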
# An asterisk follows results filed as active; . = no result shown. Rows were chosen to be rich in hits. Some 1.5% of all compounds tested hit in one or more screens of this group.
SMILES,m5-HT2A agonist,CCR6 antag,CXCR6 block,APJ antag,NTR1 agonist,APJ agonist,MOR ag counter,m5-HT2A ag conf
CCN1CCN(c2ncnc3c2cnn3-c2ccccc2)CC1,5,2,1,12,-3,-2,.,.
COc1cccc2c1cc1c(=O)n(CC(=O)N3CCC(C)CC3)nc(C)n12,17*,15,7,19,-1,1,0,57*
CC(CNC(=O)CCCn1ncn2c(cc3occc32)c1=O)c1ccccc1 (centres undefined),16*,9,7,4,2,-4,-1,-6
COc1cc(C(=O)O)ccc1O,28*,-3,5,7,-2,5,-1,-1
CNC(=O)C1CCN(S(=O)(=O)c2c(C)noc2/C=C/c2ccc(OC)cc2)CC1,20*,-4,-9,-8,-3,0,0,-4
COc1cccc(OC)c1C(=O)Nc1ccc(C(=O)c2ccncc2)cc1,19*,3,-15,5,1,2,0,-3
CN(C)C(=O)c1snnc1-c1ccccc1,18*,2,5,-28,1,-2,0,-2
C#CCNC(=O)C1=C[C@@H](c2ccc(C#C)cc2)C[C@@H](OCc2ccc(CO)cc2)O1,-1,8,2,12,4,-5,.,.
O=C(Nc1ccc2oc(-c3cccnc3)nc2c1)c1ccc(Br)o1,2,4,-11,-13,5,5,.,.
Nc1ncnc2c1ncn2[C@@H]1O[C@H](C(=O)N2CCC[C@@H]2C(=O)OCc2ccccc2)[C@@H](O)[C@H]1O,15*,.,1,.,.,.,0,-1
O=C(CSc1ncn[nH]1)Nc1ccc(Cl)c(S(=O)(=O)N2CCOCC2)c1,2,7,-9,-6,0,0,.,.
CCCCCCCCC1CC(C(=O)Nc2ccccc2)C(=O)O1 (centres undefined),2,4,-1,4,3,6,.,.
CC(CCc1ccccc1)NC(=O)CNC(=O)N1CC(=O)Nc2ccccc21 (centres undefined),15*,-1,5,15,0,-1,-1,0
NC(=O)c1cccnc1OCC(F)(F)F,6,-7,4,15,0,1,.,.
Cc1cccc(NC(=O)c2cnc3ccccn3c2=O)c1,26*,19,4,9,6,0,-1,-1
CC(=O)Nc1c2c(nn1-c1ccc(Cl)cc1)CSC2,6,0,1,9,-1,-3,.,.
CCOC(=O)c1nnn(-c2nonc2N)c1CN1CCCC1,1,-2,-3,5,2,-2,.,.
COC(=O)[C@@]1(Cc2ccc(F)cc2)[C@H]2c3cc(C(=O)N(C)C)n(CCc4c[nH]c5ccc(O)cc45)c3C[C@H]2CN1C(=O)c1ccccc1,26*,.,-7,.,.,.,0,11
Cc1ccc(SCc2cc(=O)[nH]c(N3CCN(Cc4ccccc4)CC3)n2)cc1,18*,-1,-2,6,5,-1,-1,12
Nc1ccc(C(=O)N/N=C\C=C\c2ccc([N+](=O)[O-])cc2)cc1,17*,-6,-8,-28,1,9,0,4
O=S(=O)(Nc1ccc2oc(-c3ccccc3)nc2c1)c1ccccc1,15*,13,2,-4,6,-7,0,4
Cc1oc(-c2ccc(Cl)cc2)nc1CS(=O)CC(=O)NCCCN1CCCC(C)C1 (centres undefined),17*,22,-6,13,0,-2,0,-2
CC(=O)c1ccc(N2CCN(C(=O)C3CCN(S(=O)(=O)c4ccc5c(c4)CC(C)N5C(C)=O)CC3)CC2)cc1 (centres undefined),16*,1,-6,7,1,-2,0,1
CC1(C2CC2)NC(=O)N(CC(=O)Nc2ccccc2F)C1=O (centres undefined),-8,9,-10,8,0,-2,.,.
COc1ccc(NC(=O)Cn2nnc(C(=O)NCc3cccs3)c2N)cc1,15*,1,6,6,-2,2,-1,-1
SMILES,m5-HT2A agonist,CCR6 antag,CXCR6 block,APJ antag,NTR1 agonist,APJ agonist,MOR ag counter,m5-HT2A ag conf
Cc1c(C(=O)N(C)c2ccc(Cl)cc2)cnn1-c1ccccc1,-2,7,2,14,0,-1,.,.
Cc1ccc([N+](=O)[O-])cc1NC(=S)NC(=O)C(C)(C)C,1,13,8,21,0,-1,.,.
c1coc(CSSCc2ccco2)c1,0,18,-16,15,2,-6,.,.
CC1CCN(C(=O)CSc2nc3ccccc3c(=O)n2Cc2ccc3c(c2)OCO3)CC1,1,17,9,-3,5,-5,.,.
CCN1C(=O)CC(c2ccccc2)CC1=O,1,-4,-3,6,0,-2,.,.
Cc1ccc(C(=O)NC(=S)NNC(=O)c2ccccc2)cc1,0,19,13,1,2,-4,.,.
CCCCN1C(=O)C(CC(=O)NCc2cccc3ccccc23)CC(C(=O)N2CCOCC2)=C1C (centres undefined),15*,.,6,.,.,.,0,4
COc1ccc(S(=O)(=O)N2CCOC2CNC(=O)C(=O)NCCc2ccccc2)cc1C (centres undefined),16*,0,-4,7,0,0,-1,-5
CCOC(=O)C1(C)Oc2ccccc2C(C(=O)OC)=C1C(=O)OC (centres undefined),20*,22,-2,.,1,.,-1,-4
CC(=O)Nc1ccc(CN2CCN(CC(C)C)C(CCO)C2)cc1 (centres undefined),14*,-3,0,-19,-2,-3,-1,-4
CCCCc1nc2cc(C(=O)N3CCCCC3COC)ccc2o1 (centres undefined),1,-1,-3,7,0,-1,.,.
